Bioassay records: PubChem BioAssay, Johns Hopkins Ion Channel Center
Rows were chosen to be rich in hits. Some 2.3% of all compounds tested hit in one or more screens of this group.
TRPC4 PAM: positive allosteric modulators of TRPC4, primary screen, cell-based, mouse TRPC4beta, HEK293 mu-opioid, Fluo-4 calcium; actives 0.42% (n = 310,000); Short transient receptor potential channel 4 (Mus musculus), Q9QUQ5; B-score at 10 µM; DAMGO EC20, Fluo-4 Ca2+ flux; stronger effect = higher value; AID 2227, 2009;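 active = B-score of calcium response area above 5 SD of library B-scores, with initial fluorescence ratio within 5 SD of library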;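 note: B-score of integrated fluorescence ratio over time as area under calcium response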
TRPC4 agonist: activators of mouse TRPC4 channel, primary screen, Fluo4 calcium, HEK293 TRPC4beta/mu-opioid cells; Fluo4 calcium fluorescence; stronger effect = higher value; B-score at 10 µM; actives 0.49% (n = 310,000); Short transient receptor potential channel 4 (Mus musculus), Q9QUQ5;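 active = B-score above 5 SD of library B-scores, and initial fluorescence ratio not above library mean plus 5 SD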;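 note: positive B-score marks a calcium rise read as TRPC4 activation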
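Assay system: HEK293 stable line with TRPC4beta plus mu-opioid receptor; schedule: 45 min room-temperature Fluo4 loading, 110 s read; technique: kinetic Fluo4 calcium fluorescence; evaluation: integrated baseline-normalised fluorescence ratio, converted to per-well B score; controls: buffer (low) and maximal DAMGO (high)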
TRPC6 inhibitor: mouse TRPC6 channel inhibitors, primary screen, cell-based, HEK293, membrane potential dye; ACh-evoked depolarization; stronger effect = lower value; B-score at 10 µM; actives 1.1% (n = 310,000); AID 2553, 2010;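 active = B-score under library mean minus 3 SD, initial fluorescence not abnormally high, positive integrated signal ratio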;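 note: B-score derived from integrated fluorescence ratio over the kinetic read; more negative B-score means stronger inhibition of depolarization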
TRPC4 block: inhibitors of mouse TRPC4 channel, primary screen, Fluo4 calcium, HEK293 TRPC4beta/mu-opioid cells. Short transient receptor potential channel 4 (Mus musculus), Q9QUQ5. AID 2247, 2010. DAMGO-evoked Fluo4 calcium flux; stronger effect = lower value. B-score at 10 µM. actives 0.39% (n = 300,000);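 active = B-score over 3 SD under the library average, no early fluorescence shift, positive overall ratio signal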
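Assay system: Stable TRPC4beta/mu-opioid receptor HEK293 cells | Reagent: DAMGO in two steps, submaximal then maximal | Compound dosing: Single concentration per test compound | Signal: Fluo4 Ca2+ flux fluorescence | Evaluation: Per-well B score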
TRPC6 activator: mouse TRPC6 channel activators, primary screen, cell-based, HEK293, membrane potential dye | Short transient receptor potential channel 6 (Mus musculus), Q61143 | HEK293-TRPC6 membrane potential dye fluorescence; stronger effect = higher value | actives 0.13% (n = 310,000) | B-score at 10 µM;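 active = B-score of the integrated fluorescence ratio above library mean plus 3 SD, and starting fluorescence ratio within library mean plus 5 SD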;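 note: higher score means more depolarization so channel activation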
TRPC4 sel inh 2: mouse TRPC4 off-target activity of TRPC6 inhibitors, second screen; shares compounds with TRPC6 inhibitor; HEK293 TRPC4/MOR, membrane potential dye fluorescence; channel activated by saturating DAMGO dose; inhibition, % at 10 µM; actives 42% (n = 920); AID 2776;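 active = compounds whose fluorescence signal differed from control wells by over 3 SD, either direction, in both duplicate plates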
TRPC4 spec: mouse TRPC4 modulation by TRPC6 hits, confirmation, selectivity assay for TRPC6 inhibitor project, cell-based, HEK293 TRPC4/mu-opioid, membrane potential dye | AID 2777, 2010 | shares compounds with TRPC6 inhibitor | activity change, negative = inhibition, % at 10 µM | actives 61% (n = 920) | membrane potential fluorescence;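 active = rise or fall in signal beyond 3 SD of buffer-only wells in both replicate plates, either sign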;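 note: integrated kinetic ratio of fluorescence range over baseline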
HEK293 MPD ctr 2-1: nonspecific membrane potential effects, parental HEK293, confirmation, counter-screen for TRPC6 inhibitor project, cell-based, second counter screen; shares compounds with TRPC6 inhibitor; AID 2779, 2010; signal change vs control, % at 10 µM; parental HEK293 membrane potential dye fluorescence; maximal acetylcholine challenge after compound addition; actives 31% (n = 920);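 active = membrane potential signal moving either way by over 3 SD of the maximum-effect control, in both duplicate plates, meaning non-specific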
HEK293 MPD ctr-1: membrane potential modulation in parental HEK293, confirmation, counter-screen for TRPC6 inhibitor project, cell-based | shares compounds with TRPC6 inhibitor | parental HEK293 membrane potential dye fluorescence | AID 2780, 2010 | membrane potential signal change, % at 10 µM | actives 60% (n = 920);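 active = membrane potential signal shifting up or down by more than 3 SD of buffer-only wells, on both duplicate plates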
HEK293 MPD ctr-2: parental HEK293 membrane potential modulation, confirmation, counter-screen for TRPC6 modulator project, cell-based; shares compounds with TRPC6 inhibitor; membrane potential dye fluorescence; membrane potential signal change, % at 10 µM; actives 51% (n = 2,400);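 active = membrane potential signal moves up or down beyond 5 SD from buffer-only wells, on both duplicate plates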
HEK293 MPD ctr 2-2: parental HEK293 nonspecific activity of TRPC6 modulators, second screen | shares compounds with TRPC6 inhibitor | membrane potential dye fluorescence; after compound, maximal acetylcholine stimulation | inhibition, % at 10 µM | actives 14% (n = 2,400) | AID 488926;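 active = membrane potential signal drops by more than 5 SD from the mean control signal, in both duplicate plates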;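 note: plate controls were acetylcholine ECmax control wells for no effect and buffer only wells for full effect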
TRPC4/MOR mod: TRPC4 modulation by TRPC6 hit compounds, confirmation, selectivity assay for TRPC6 modulator project, cell-based, HEK293 TRPC4/mu-opioid, membrane potential dye, mouse; actives 69% (n = 2,400); membrane potential fluorescence; shares compounds with TRPC6 inhibitor; AID 488927, 2010; percent change from control (negative = decrease, positive = increase), % at 10 µM;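 active = membrane potential signal moved up or down beyond 5 SD of buffer control wells, in both duplicate plates, actives on both sides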;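 note: plate controls were assay buffer wells for no effect and DAMGO maximal-effect wells for full effect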
TRPC4 ctr inh 2: second selectivity test of TRPC6 modulators against mouse TRPC4; shares compounds with TRPC6 inhibitor; HEK293 TRPC4/mu-opioid, membrane potential dye fluorescence; stimulated with maximal-effect DAMGO; inhibition, % at 10 µM; actives 55% (n = 2,400); AID 488928;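 active = drop in membrane potential signal beyond 5 SD of the control wells in both duplicate plates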;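 note: TRPC4 counter screen for TRPC6 hits run under conditions tuned for TRPC6 not TRPC4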
TRPC6 inh conf: mouse TRPC6 channel inhibitors, confirmation, HEK293 cells, membrane potential dye, duplicate; shares compounds with TRPC6 inhibitor; ACh-evoked depolarization; inhibition, % at 10 µM; actives 43% (n = 3,300); AID 488960, 2010;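 active = fluorescence ratio falls more than 5 SD below the full-stimulation control mean, in both duplicate runs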;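 note: integrated fluorescence ratio of peak minus minimum over baseline after agonist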
TRPC6 act confirm: mouse TRPC6 channel activators, confirmation, HEK293 cells, membrane potential dye, duplicate; shares compounds with TRPC6 inhibitor; HEK293-TRPC6 membrane potential dye fluorescence, FDSS; activation, % at 10 µM; actives 11% (n = 2,800);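 active = ratio signal rise beyond 5 SD above unstimulated control wells' mean, seen in both duplicate runs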;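 note: plate controls were buffer EC0 wells for no effect and acetylcholine ECmax response for full effect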
Active calls of the source: *; i = inactive; · = no result given.

SMILES	TRPC4 PAM	TRPC4 agonist	TRPC6 inhibitor	TRPC4 block	TRPC6 activator	HEK293 MPD ctr-2	HEK293 MPD ctr 2-2	TRPC4/MOR mod	TRPC4 ctr inh 2	TRPC6 inh conf	TRPC6 act confirm	others
CC(=O)NS(=O)(=O)c1ccc(NC(=O)c2cc3c(=O)n4ccccc4nc3s2)cc1	i	i	-7.9*	i	i	·	·	·	·	i	i	TRPC4 sel inh 2=74%*;TRPC4 spec=-35%*;HEK293 MPD ctr 2-1=30%*;HEK293 MPD ctr-1=-653%*
N=c1n(Cc2ccccc2)c2ccccc2n1CC(O)c1ccccc1 (stereo unspecified)	i	i	-7.8*	i	i	·	·	·	·	i	i	TRPC4 sel inh 2=28%*;TRPC4 spec=27%*;HEK293 MPD ctr 2-1=i;HEK293 MPD ctr-1=10%*
Cc1ccc(OCC(COCc2ccccc2)NC(C)C)cc1 (stereo unspecified)	i	i	-9.3*	-6*	i	·	·	·	·	101%*	·	TRPC4 sel inh 2=42%*;TRPC4 spec=38%*;HEK293 MPD ctr 2-1=i;HEK293 MPD ctr-1=14%*
CCOCCOc1nc(C)cc(C)c1S(=O)(=O)c1ccccc1C	i	i	i	i	i	·	·	·	·	·	·
C/C(Cl)=C/Cn1c(SCCN2CCOCC2)nc2c1c(=O)[nH]c(=O)n2C	i	i	i	i	i	·	·	·	·	·	·
CN(C)CCNS(=O)(=O)c1ccc(N2CCN(c3ccc(F)cc3)CC2)c([N+](=O)[O-])c1	i	i	-7*	i	i	·	·	·	·	52%*	i	TRPC4 sel inh 2=40%*;TRPC4 spec=-14%*;HEK293 MPD ctr 2-1=i;HEK293 MPD ctr-1=-278%*
Cc1cc(OCC(=O)NC2CCN(Cc3ccccc3)CC2)c2c(C)cc(=O)oc2c1	i	i	-6.1*	i	i	-82%*	i	-26%*	i	i	i
CCn1cnc2cc(NCc3ccc(Br)cc3)ccc21	i	i	-5*	i	i	i	i	i	40%*	40%*	i
O=C(COC(=O)c1cccc(S(=O)(=O)N2CCOCC2)c1)Nc1ccc2c(c1)OCO2	i	i	i	i	i	·	·	·	·	·	·
NC(=O)NC(=O)C(Nc1ccc2c(c1)CCC2)c1ccccc1 (stereo unspecified)	i	i	-7.2*	i	i	·	·	·	·	i	i	TRPC4 sel inh 2=i;TRPC4 spec=i;HEK293 MPD ctr 2-1=i;HEK293 MPD ctr-1=i
Cc1c(C)n(Cc2ccccc2)c2ccc(C(=O)OCCCN(C)C)cc12	i	i	-8.5*	i	i	·	·	·	·	75%*	i	TRPC4 sel inh 2=34%*;TRPC4 spec=i;HEK293 MPD ctr 2-1=i;HEK293 MPD ctr-1=i
Cc1ccc(-n2c(SCC(N)=O)nnc2-c2ccc(S(=O)(=O)N3CCCCC3)cc2)c(C)c1	i	i	-6*	i	i	i	i	40%*	i	41%*	i
O=c1c2c3c(sc2nc(N2CCNCC2)n1-c1cccc(Cl)c1)CCCCC3	i	i	-7.2*	i	i	·	·	·	·	60%*	i	TRPC4 sel inh 2=60%*;TRPC4 spec=i;HEK293 MPD ctr 2-1=i;HEK293 MPD ctr-1=i
CCOC(=O)N1CCN(C(=O)c2ccc3nc(N4CCC(C)CC4)sc3c2)CC1	i	i	-12*	i	13*	114%*	i	21%*	i	113%*	160%*
O=C(O)Cc1sc(-c2ccccc2Cl)nc1-c1ccccc1	i	i	-6.2*	i	i	i	i	i	i	i	i
Cc1cccc(NS(=O)(=O)c2cccc(C(=O)N3CCN(S(=O)(=O)c4ccccc4)CC3)c2)c1	i	i	-13*	i	13*	i	i	i	i	110%*	132%*
CCn1cc(/C=C(\NC(=O)c2ccccc2OC)C(=O)NCCCn2ccnc2)c2ccccc21	i	i	i	i	i	·	·	·	·	·	·
CN(Cc1ccccc1)CC1CCCN(CCc2ccccc2F)C1 (stereo unspecified)	i	i	i	i	i	·	·	·	·	·	·
Nc1nonc1-n1nnc(C(=O)N/N=C/c2cccc(O)c2)c1CN1CCCC1	i	i	i	i	i	·	·	·	·	·	·
CCn1c2ccccc2c2cc(/C=N/NC(=O)c3ccc(O)cc3)ccc21	i	i	i	i	i	·	·	·	·	·	·
Cc1cc(N2CCN(C(=O)c3ccco3)CC2)c2ccccc2n1	i	i	-6.4*	i	i	-168%*	i	-29%*	28%*	i	i
